PGC1a acetyl inh: PGC1a acetylation modulation, inhibitor mode; 350,000 tested, 0.17% active; U2OS PGC1a acetylation, AlphaScreen anti-acetyl-lysine; with virally co-expressed GCN5 acetyltransferase; inhibition, % at 15.6 µM; AID 651687;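 active = every replicate shows inhibition of at least 40%; inconclusive = mean inhibition at least 40% but some replicate below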;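 also: 0% = neutral control wells and 100% = positive control wells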
Xi reactivation: reactivates the inactive X chromosome in mouse fibroblasts; XiGFP mouse fibroblasts, % GFP-positive cells imaging, 3 d; cells co-treated with 5-aza-dC sensitizer; scaled so ellipticine positive control = 100%; activation, % at 7.58 µM; 360,000 tested, 0.055% active; AID 743238;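 active = mean normalized replicate activation at least 10% and every replicate at or above 10%; inconclusive = only one of the two criteria met; inactive = mean below 10% and not all replicates reach 10%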;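 also: 0% = median of on-plate neutral control wells and 100% = ellipticine 6 µM median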
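Schedule: 3 d treatment, 15 min room-temperature fixation; system: 68-5-11 XiGFP fibroblast line; buffer or medium: DMEM plus 5-aza-dC sensitizer; control set: ellipticine 6 µM positive control; compound: one concentration, pinned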
FN deposition inh: fibronectin deposition inhibition. AH1F fibroblasts, Alexa488-fibronectin deposition fluorescence, overnight. inhibition, % at 12.6 µM. 350,000 tested, 0.086% active. AID 743247;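 active = mean inhibition across replicates of 30% or more, regardless of how many single replicates reach that level; inconclusive = mean under 30% yet at least half of replicates reach 30%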;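 also: positive control wells lacked labelled fibronectin entirely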
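Material: AH1F fibroblast monolayer depositing Alexa488-labelled fibronectin into matrix / Amount: 10000 AH1F cells per well / Signal: fluorescence 485/525 nm / Medium: DMEM, 2% serum / Compound: single dose, pinned / Incubation: 1 h cell adhesion before compound, then overnight fibronectin incubation / Reagent: Alexa488-FN, 24 nM final / Read-out: inhibition of fibronectin deposition signal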
Cneo AK release: Cryptococcus neoformans lysis via adenylate kinase release; lysis activity, % at 15 µM; C. neoformans lysis, adenylate kinase release luminescence, 4 h; normalised: neutral wells 0, clomiphene wells 100; 360,000 tested, 0.2% active;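 active = mean lysis activity across replicates of at least 80%, whatever share of replicates individually reach that level; inactive = mean lysis activity below 80%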
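Material: C. neoformans cells; Schedule: 4 h static compound exposure, 37 °C, read 1 h post-reagent; Measured by: adenylate kinase release luminescence; Read-out: signal increase indicating cell lysis; Controls: Clomiphene as positive lysis control.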
F508del corr: correctors of CFTR F508del function in bronchial epithelial cells; activity (quench increase), % at 7.58 µM; CFBE cells, YFP halide quenching; stimulated with forskolin plus potentiator P3; % fluorescence drop versus neutral controls; AID 720511; 350,000 tested, 0.36% active;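 active = mean added fluorescence quench of at least 8% versus neutral control, with both replicates also reaching 8%; inconclusive = only one of the mean or replicate conditions met; inactive = mean below 8% and not both replicates reaching 8%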;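 also: cells transiently co-express mutant CFTR-F508del with the halide-sensitive YFP; corrector assay measuring rescue of mutant channel to the surface after 24 h compound exposure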
DENV2 CPE: inhibitors of DENV2 cytopathic effect. DENV2-infected cells, cytopathic effect rescue, plate reader. CPE inhibition, % at 9.99 µM. 350,000 tested, 1.7% active; in the data active = CPE inhibition above about 20%, passing the limit was not always enough; inconclusive = no clear call, values can overlap the other calls; tested in BHK-21 cells;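 also: 0% = median of neutral control wells and 100% = median of positive control wells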
Numbers without * were called inactive; ! = not active in a repeat. Sampled rows, rich in hits. Any-hit rate of the full collection: about 1.9%.

CC1(C(=O)NCc2ccco2)Cc2c(-c3ccc(C(N)=O)cc3)ccnc2O1 (configuration not stated) was read as PGC1a acetyl inh 7.4, Xi reactivation 0.2, FN deposition inh 3.1, Cneo AK release -0.8, F508del corr -0.3 and DENV2 CPE 39.9*.
`CC1=C(/C=C/C(C)=C/C=C/C(C)=C/CO)C(C)(C)CCC1` gave PGC1a acetyl inh -4.0, Cneo AK release -1.0, F508del corr -2.3 and DENV2 CPE 121.5*.
`CN(C)CCCNC(=O)C[C@@H]1CC[C@@H](NC(=O)c2ccccc2F)[C@@H](CO)O1` gave PGC1a acetyl inh -5.0, Xi reactivation -0.3, FN deposition inh -0.7, Cneo AK release -6.4, F508del corr 0.4 and DENV2 CPE -9.1.
For COC(=O)C[C@H]1c2cc(F)ccc2S(=O)(=O)N1Cc1ccccc1OC the results were Xi reactivation 0.1, FN deposition inh 7.6, Cneo AK release 1.0, F508del corr 2.7 and DENV2 CPE 15.5.
`N#C[C@H]1N[C@H](CO)[C@@H]1c1ccc(C#CC2CCCC2)cc1` gave PGC1a acetyl inh -18.4, Xi reactivation 0.1, FN deposition inh -2.4, Cneo AK release 53.5, F508del corr 1.4 and DENV2 CPE 9.0.
O=C(C[C@H]1CC[C@@H]2[C@H](COC[C@H](O)CN2C(=O)Nc2cc(Cl)cc(Cl)c2)O1)N1CCOCC1 was read as PGC1a acetyl inh 1.2, Xi reactivation 0.2, FN deposition inh 5.3, Cneo AK release 0.0, F508del corr 0.1 and DENV2 CPE 4.3.
CCc1ccc(OCc2n[nH]c(=S)n2C(C)CCCC(C)C)cc1 (configuration not stated) was read as Xi reactivation -0.1, F508del corr 17.0* and DENV2 CPE -3.3.
Screening O=C(NCCNC(=O)c1cc(F)cc(F)c1)c1cc(F)cc(F)c1 returned PGC1a acetyl inh -16.5, Xi reactivation 0.0, FN deposition inh 1.1, Cneo AK release -0.8, F508del corr 3.4 and DENV2 CPE 29.6*.
Screening COCC(=O)N(C)C[C@@H]1Oc2cc(-c3cccnc3)ccc2S(=O)(=O)N([C@@H](C)CO)C[C@@H]1C returned Xi reactivation -0.9, FN deposition inh 4.8, Cneo AK release -14.4, F508del corr -0.2 and DENV2 CPE 10.9.
C=CCNC(=O)[C@@H]1[C@H]2C(=O)O[C@H](c3ccccc3)[C@H](c3ccccc3)N2[C@H](c2ccccc2OCCO)[C@@]12C(=O)N(C(=O)OCCOC)c1ccc(C#CCC(C(=O)OC)C(=O)OC)cc12 was read as Cneo AK release -4.5, F508del corr -2.5 and DENV2 CPE inconclusive.
`CCS(=O)(=O)N1[C@@H](CO)[C@H](c2ccccc2)C12CN(C(=O)C1CCCC1)C2` gave Xi reactivation 0.1, FN deposition inh -7.7, F508del corr -1.1 and DENV2 CPE 5.1.
`C[C@H]1CN([C@@H](C)CO)C(=O)c2cccc(NS(=O)(=O)c3cn(C)cn3)c2O[C@H]1CN(C)Cc1ccc(C(F)(F)F)cc1` gave PGC1a acetyl inh -2.2, Xi reactivation 0.0, Cneo AK release 1.4, F508del corr 0.7 and DENV2 CPE -3.3.
CCCN(C)C[C@H]1OCCCC[C@@H](C)Oc2ccc(NS(=O)(=O)c3ccc(F)cc3)cc2C(=O)N([C@@H](C)CO)C[C@H]1C was read as PGC1a acetyl inh 8.9, Xi reactivation 0.2, FN deposition inh -4.1, Cneo AK release -4.8, F508del corr -0.5 and DENV2 CPE 17.1.
`C[C@@H]1CN([C@@H](C)CO)C(=O)c2cc(NC(=O)c3ccccc3)ccc2O[C@@H](C)CCCCO[C@@H]1CN(C)C(=O)CCC(F)(F)F` gave PGC1a acetyl inh -0.1, Xi reactivation 0.0, FN deposition inh -10.4, Cneo AK release -2.8, F508del corr 1.3 and DENV2 CPE 28.6*.
For CN(CC1CCCO1)S(=O)(=O)c1ccc(C(=O)Nc2nnc(-c3ccccc3)o2)cc1 (configuration not stated) the results were Xi reactivation 0.1, FN deposition inh -1.0, Cneo AK release 1.0, F508del corr 8.2* and DENV2 CPE -1.3.
`COc1ccc(S(=O)(=O)N(C)C[C@@H]2Oc3c(NC(=O)c4ccc(-c5nccs5)cc4)cccc3C(=O)N([C@@H](C)CO)C[C@H]2C)cc1` gave Xi reactivation -0.1 and FN deposition inh -4.3.
Screening COc1ccc2c3c(n(C)c2c1)[C@@H](CO)N(C(=O)c1ccccn1)CC31CCN(C(=O)c2ccccn2)CC1 returned Xi reactivation 0.4, F508del corr 1.7 and DENV2 CPE 1.2.
O=Cc1ccc(-c2ccccc2C(=O)O)o1 was read as PGC1a acetyl inh 1.3, Xi reactivation 0.0, FN deposition inh -5.6, F508del corr 1.1 and DENV2 CPE -0.1.
C[C@H](CO)N1C[C@H](C)[C@H](CN(C)C(=O)NC2CCCCC2)Oc2ccc(NC(=O)Cc3ccccc3)cc2C1=O was read as PGC1a acetyl inh -7.2, Xi reactivation -0.8, FN deposition inh -4.5, Cneo AK release 9.8, F508del corr 0.8 and DENV2 CPE 33.2*.
Screening CCN1CCN(C(c2ccccc2)c2nnnn2Cc2ccccc2)CC1 (configuration not stated) returned PGC1a acetyl inh -2.6, FN deposition inh 32.8* and Cneo AK release 2.3.
For Cc1ccc(S(=O)(=O)N(C)C[C@H]2Oc3ncc(C#CC4(O)CCCC4)cc3C(=O)N([C@H](C)CO)C[C@H]2C)cc1 the results were PGC1a acetyl inh -5.3, Xi reactivation -0.1, FN deposition inh -10.1, Cneo AK release 0.1, F508del corr -1.0 and DENV2 CPE 20.8*.
`N#Cc1ccc(-c2ccc3c(c2)[C@H]2[C@H](CCN2C(=O)Cc2ccccc2)[C@@H](CO)N3)cc1` gave PGC1a acetyl inh -17.4, Xi reactivation 0.3, FN deposition inh 0.6, Cneo AK release 94.8*, F508del corr 0.6 and DENV2 CPE -18.7.
For C/C=C/c1ccc([C@@H]2[C@H](CO)N(C(=O)CN(C)C)C23CN(C(=O)C2CCC2)C3)cc1 the results were PGC1a acetyl inh 8.5, Xi reactivation 0.3, FN deposition inh -0.9, F508del corr 0.8 and DENV2 CPE -1.8.
O=[N+]([O-])c1cccc2c(S(=O)(=O)N3CCCCC3)cccc12 was read as Xi reactivation 0.4, FN deposition inh -0.8, Cneo AK release -3.8, F508del corr -3.1 and DENV2 CPE 53.1*.
Screening O=C(c1cnccn1)N1CC[C@@H]2[C@H](CO)Nc3ccc(C#Cc4cccnc4)cc3[C@@H]21 returned PGC1a acetyl inh -3.1, Xi reactivation -0.1, FN deposition inh 4.3, Cneo AK release 6.7, F508del corr 3.0 and DENV2 CPE -4.2.
Screening CC(C)(C)OC(=O)C[C@@H]1C/C=C\C[C@H](CC(=O)NCCO)C(=O)N2CCC[C@H]2COC1=O returned PGC1a acetyl inh 6.5, Xi reactivation 0.1, FN deposition inh 2.4, Cneo AK release -1.7, F508del corr 2.7 and DENV2 CPE 82.6*.

Screening data from PubChem BioAssay.
